Assay results from ChEMBL document CHEMBL2424526, “Thrombin inhibitory activity of some polyphenolic compounds” (Med Chem Res, 2013).
Calls of active or inactive are those of the source. No cut-off for these calls is given here.

Key:
Prothrombin [1] = biological target: T1, Prothrombin (Homo sapiens, UniProt P00734); conditions: 50 to 1000 uM
Prothrombin [2] = biological target: T1, Prothrombin; experiment: Inhibition of human thrombin assessed as inhibition of fibrinogen polymerization preincubated for 10 mins followed by fibrionogen addition measured for 20 mins
Procedure, shortened: (§1)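 Thrombin preincubated with compound 10 min at 37 °C, then added (final 10.4 nM) to human fibrinogen (3 mg/ml) in 50 mM TBS with 5 mM CaCl2, pH 7.4. Turbidity at 595 nm read every 12 s for 20 min at 37 °C. Vmax expressed as % of solvent control; 12 independent experiments in duplicate.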

Prothrombin [3] = biological target: T1, Prothrombin; conditions: 75 to 750 uM
Prothrombin [4] = biological target: T1, Prothrombin; experiment: Inhibition of human thrombin assessed as equilibrium association constant at 50 to 1000 uM by BIAcore analysis
Prothrombin [5] = biological target: T1, Prothrombin; experiment: Inhibition of human thrombin amidolytic activity using D-Phe-Pip-Arg-pNA as substrate preincubated for 10 mins followed by substrate addition measured every 12 secs for 10 mins by spectrophotometric analysis
Prothrombin [6] = biological target: T1, Prothrombin; experiment: Inhibition of human thrombin amidolytic activity using D-Phe-Pip-Arg-pNA as substrate at 0.1 to 1000 uM preincubated for 10 mins followed by substrate addition measured every 12 secs for 10 mins by spectrophotometric analysis
Procedure, shortened: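 Human plasma thrombin (17.6 nM in 50 mM TBS pH 7.4) preincubated 10 min at 37 °C with compound (from 10 mM stocks in 50% DMSO; final DMSO 5%, final thrombin 15.8 nM), then added to 3 mM D-Phe-Pip-Arg-pNA stock.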

Prothrombin [7] = biological target: T1, Prothrombin; experiment: Inhibition of human thrombin assessed as decrease in platelet aggregation preincubated for 10 mins measured for 10 mins by dual channel chrono-log aggregometric analysis
Procedure, shortened: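 Gel-filtered (BSA–Sepharose 2B) human platelets at 1.5 × 10^5/μl in modified Tyrode's buffer pH 7.4, prewarmed 5 min at 37 °C with stirring. Thrombin (final 2.4 nM) preincubated 10 min at 37 °C with compound, then added. Turbidimetric aggregation recorded 10 min (0.77 % DMSO final). Result given as % of control; eight independent experiments in duplicate.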

Prothrombin [8] = biological target: T1, Prothrombin; experiment: Inhibition of human thrombin assessed as response unit at 1000 uM by BIAcore analysis
Procedure, shortened: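 Thrombin amine-coupled on a CM5 chip (NHS/EDC, acetate pH 6.0), 25 °C, PBS pH 7.4 running buffer. Polyphenol (100 μl) injected for 600 s at 10 μl/min, followed by 200 s PBS dissociation. Bound level read in RU. Channel regenerated with 0.1 M NaOH and 0.1 M HCl.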

Prothrombin [9] = biological target: T1, Prothrombin; experiment: Inhibition of human thrombin assessed as inhibition of fibrinogen gamma-gamma chain formation at IC50 after 15 mins by SDS-PAGE analysis
Procedure, shortened: (§2)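 Fibrinogen isolated from human plasma, containing factor XIII (3 mg/ml in 50 mM TBS, 5 mM CaCl2), mixed with thrombin (final 10.4 nM) that was preincubated with compound. Incubated at 37 °C and stopped at 5, 15 or 30 min with urea/SDS/β-mercaptoethanol buffer. Run on 7.5 % SDS-PAGE with Coomassie stain. Aα, γ, γ–γ dimer and α-polymer bands scored.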

Prothrombin [10] = biological target: T1, Prothrombin; experiment: Inhibition of human thrombin assessed as inhibition of fibrinogen gamma-gamma chain formation at IC50 after 5 mins by SDS-PAGE analysis
Procedure, shortened: as §2

Prothrombin [11] = biological target: T1, Prothrombin; experiment: Inhibition of human thrombin assessed as inhibition of band decaying corresponding to fibrinogen Aalpha chains at IC50 after 30 mins by SDS-PAGE analysis
Procedure, shortened: as §2

Prothrombin [12] = biological target: T1, Prothrombin; experiment: Competitive inhibition of human thrombin using D-Phe-Pip-Arg-pNA as substrate preincubated for 10 mins followed by substrate addition measured every 12 secs for 10 mins by Lineweaver-Burk plot analysis
Prothrombin [13] = biological target: T1, Prothrombin; experiment: Inhibition of human thrombin assessed as inhibition of fibrinogen alpha-polymer formation at IC50 after 5 mins by SDS-PAGE analysis
Procedure, shortened: as §2

Prothrombin [14] = biological target: T1, Prothrombin; experiment: Inhibition of human thrombin assessed as inhibition of fibrinogen alpha polymer formation at IC50 after 15 mins by SDS-PAGE analysis
Procedure, shortened: as §2

Prothrombin [15] = biological target: T1, Prothrombin; experiment: Inhibition of human thrombin assessed as inhibition of band decaying corresponding to fibrinogen gamma chains at IC50 after 30 mins by SDS-PAGE analysis
Procedure, shortened: as §2

Prothrombin [16] = biological target: T1, Prothrombin; conditions: 5 uM
Prothrombin [17] = biological target: T1, Prothrombin; conditions: 150 to 1000 uM
Prothrombin [18] = biological target: T1, Prothrombin; conditions: 150 to 1000 uM; remark: listed apart in the source
Trypsin = Trypsin (Homo sapiens, UniProt P07477+P07478+P35030); experiment: Inhibition of trypsin amidolytic activity (unknown origin); assay type: protein assay
Prothrombin [19] = biological target: T1, Prothrombin; experiment: Inhibition of thrombin (unknown origin) assessed as hydrolysis of N-benzoyl-phenylalanylvalyl-arginine-paranitroanilide
Prothrombin [20] = biological target: T1, Prothrombin; experiment: Inhibition of human thrombin assessed as inhibition of fibrinogen alpha-polymer formation at 15 uM after 5 mins by SDS-PAGE analysis
Procedure, shortened: as §2

[21] = biological target: Urokinase-type plasminogen activator (Homo sapiens, UniProt P00749); experiment: Inhibition of urokinase amidolytic activity (unknown origin)
Prothrombin [22] = biological target: T1, Prothrombin; experiment: Inhibition of human thrombin assessed as inhibition of band decaying corresponding to fibrinogen Aalpha chains at 15 uM after 5 mins by SDS-PAGE analysis
Procedure, shortened: as §2

Prothrombin [23] = biological target: T1, Prothrombin; experiment: Inhibition of human thrombin assessed as inhibition of fibrinogen gamma-gamma chain formation at 15 uM after 5 mins by SDS-PAGE analysis
Procedure, shortened: as §2

Prothrombin [24] = biological target: T1, Prothrombin; experiment: Inhibition of human thrombin assessed as inhibition of fibrinogen polymerization at 50 uM preincubated for 10 mins followed by fibrionogen addition measured for 20 mins
Procedure, shortened: as §1

Prothrombin [25] = biological target: T1, Prothrombin; experiment: Inhibition of human thrombin assessed as inhibition of band decaying corresponding to fibrinogen gamma chains at 15 uM after 5 mins by SDS-PAGE analysis
Procedure, shortened: as §2

Prothrombin [26] = biological target: T1, Prothrombin; conditions: 125 to 1000 uM
Prothrombin [27] = biological target: T1, Prothrombin; conditions: 125 to 1000 uM; remark: listed apart in the source
Prothrombin [28] = biological target: T1, Prothrombin; experiment: Inhibition of human thrombin assessed as inhibition of fibrinogen gamma-gamma chain formation at 250 uM after 5 mins by SDS-PAGE analysis
Procedure, shortened: (§3)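 Thrombin preincubated 10 min at 37 °C with compound, then mixed with human fibrinogen (3 mg/ml, containing factor XIII) in 50 mM TBS with 5 mM CaCl2; final thrombin 10.4 nM, 37 °C. Stopped at 5, 15, 30 min with urea/SDS/β-mercaptoethanol buffer. Run on 7.5% SDS-PAGE, Coomassie stained, scored for γ–γ dimer and α-polymer bands.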

Prothrombin [29] = biological target: T1, Prothrombin; experiment: Inhibition of human thrombin assessed as inhibition of fibrinogen alpha-polymer formation at 250 uM after 5 mins by SDS-PAGE analysis
Procedure, shortened: as §3

Prothrombin [30] = biological target: T1, Prothrombin; experiment: Inhibition of human thrombin assessed as inhibition of fibrinogen gamma-gamma chain formation at 250 uM after 15 mins by SDS-PAGE analysis
Procedure, shortened: as §3

Prothrombin [31] = biological target: T1, Prothrombin; experiment: Inhibition of human thrombin assessed as decrease in platelet aggregation at 25 to 250 uM preincubated for 10 mins measured for 10 mins by dual channel chrono-log aggregometric analysis
Procedure, shortened: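 Human plasma thrombin (17.6 nM in 50 mM TBS, pH 7.4) preincubated 10 min at 37 °C with compound from 50% DMSO stock (9:1 v/v). Added to gel-filtered human platelets in modified Tyrode's buffer (1.5 × 10^5/μl), pre-warmed 5 min at 37 °C with stirring; final thrombin 2.4 nM, DMSO 0.77%. Turbidimetric aggregation followed for 10 min. Given as % of solvent control; eight independent experiments in duplicate.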

Prothrombin [32] = biological target: T1, Prothrombin; experiment: Inhibition of human thrombin assessed as inhibition of fibrinogen alpha-polymer formation at 250 uM after 15 mins by SDS-PAGE analysis
Procedure, shortened: as §3

Prothrombin [33] = biological target: T1, Prothrombin; experiment: Inhibition of human thrombin assessed as inhibition of fibrinogen polymerization at 1000 uM preincubated for 10 mins followed by fibrionogen addition measured for 20 mins
Procedure, shortened: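 Thrombin preincubated 10 min at 37 °C with compound, then added to human fibrinogen (3 mg/ml) in 50 mM TBS, 5 mM CaCl2, pH 7.4; final thrombin 10.4 nM. Turbidity at 595 nm read every 12 s for 20 min at 37 °C. Vmax expressed as % of solvent control; mean ± SD of 12 independent experiments in duplicate.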

## OC[C@H]1O[C@@H](Oc2cc3c(O[C@@H]4O[C@H](CO)[C@@H](O)[C@H](O)[C@H]4O)cc(O)cc3[o+]c2-c2ccc(O)c(O)c2)[C@H](O)[C@@H](O)[C@@H]1O
Prothrombin [1]
  inhibition: inactive
Prothrombin [2]
  inhibition: inactive
Prothrombin [3]
  inhibition: inactive
Prothrombin [4]
  Ka: 1.15 ×10² /M
Prothrombin [5]
  inhibition: Dose-dependent effect

## COc1ccc([C@@H]2CC(=O)c3c(O)cc(O[C@@H]4O[C@H](CO[C@@H]5O[C@@H](C)[C@H](O)[C@@H](O)[C@H]5O)[C@@H](O)[C@H](O)[C@H]4O)cc3O2)cc1O
Prothrombin [6]
  inhibition: inactive

## C[C@@H]1O[C@@H](OC[C@H]2O[C@@H](Oc3c(-c4ccc(O)c(O)c4)oc4cc(O)cc(O)c4c3=O)[C@H](O)[C@@H](O)[C@@H]2O)[C@H](O)[C@H](O)[C@H]1O
Prothrombin [6]
  inhibition: inactive

## Oc1cc(O)c2cc(O)c(-c3ccc(O)c(O)c3)[o+]c2c1
Prothrombin [7]
  inhibition: Dose-dependent effect
Prothrombin [8]
  RU: 2250
Prothrombin [9]
  inhibition: inactive
Prothrombin [2]
  inhibition: Dose-dependent effect
Prothrombin [10]
  inhibition: Active
Prothrombin [11]
  inhibition: inactive
Prothrombin [12]
  inhibition: Active
Prothrombin [13]
  inhibition: Active
Prothrombin [14]
  inhibition: inactive
Prothrombin [15]
  inhibition: inactive
Prothrombin [16]
  inhibition: Active
Prothrombin [5]
  inhibition: Dose-dependent effect

## O=C(O)c1cc(O)c(O)c(O)c1
Prothrombin [6]
  inhibition: inactive

## C[C@@H]1O[C@@H](O[C@H]2[C@H](Oc3cc(O)c4c(c3)O[C@H](c3ccc(O)cc3)CC4=O)O[C@H](CO)[C@@H](O)[C@@H]2O)[C@H](O)[C@H](O)[C@H]1O
Prothrombin [6]
  inhibition: inactive

## O=C1C[C@@H](c2ccc(O)cc2)Oc2cc(O)cc(O)c21
Prothrombin [6]
  inhibition: inactive

## O=c1c(-c2ccc(O)cc2)coc2cc(O)cc(O)c12
Prothrombin [6]
  inhibition: inactive

## Oc1cc(O)c2c(c1)O[C@H](c1ccc(O)c(O)c1)[C@H](O)C2
Prothrombin [17]
  inhibition: inactive
Prothrombin [2]
  inhibition: inactive
Prothrombin [18]
  inhibition: inactive
Prothrombin [12]
  inhibition: Active
Prothrombin [4]
  Ka: 1.92 ×10² /M
Prothrombin [5]
  inhibition: Dose-dependent effect

## COc1ccc([C@@H]2CC(=O)c3c(O)cc(O)cc3O2)cc1O
Prothrombin [6]
  inhibition: inactive

## O=c1c(O)c(-c2ccc(O)c(O)c2)oc2cc(O)cc(O)c12 [QUERCETIN]
Prothrombin [7]
  inhibition: Dose-dependent effect
Prothrombin [8]
  RU: 1880
Prothrombin [9]
  inhibition: inactive
Prothrombin [2]
  inhibition: Dose-dependent effect
Trypsin
  IC50: 15.4 µM
Prothrombin [19]
  IC50: 30 µM
Prothrombin [20]
  inhibition: Active
Prothrombin [10]
  inhibition: Active
Prothrombin [11]
  inhibition: inactive
[21]
  IC50: 12.1 µM
Prothrombin [22]
  inhibition: Active
Prothrombin [23]
  inhibition: Active
Prothrombin [12]
  inhibition: Active
Prothrombin [4]
  Ka: 2.59 ×10⁷ /M
Prothrombin [13]
  inhibition: Active
Prothrombin [24]
  inhibition: Active
Prothrombin [14]
  inhibition: inactive
Prothrombin [15]
  inhibition: inactive
Prothrombin [25]
  inhibition: Active
Prothrombin [5]
  inhibition: Dose-dependent effect

## O=C(/C=C/c1ccc(O)c(O)c1)O[C@@H]1C[C@](O)(C(=O)O)C[C@@H](O)[C@H]1O
Prothrombin [6]
  inhibition: inactive

## Oc1cc(O)c2c(c1)O[C@H](c1ccc(O)c(O)c1)[C@@H](O)C2
Prothrombin [2]
  inhibition: inactive
Prothrombin [12]
  inhibition: Active
Prothrombin [4]
  Ka: 2.03 ×10⁴ /M
Prothrombin [26]
  inhibition: inactive
Prothrombin [5]
  inhibition: Dose-dependent effect
Prothrombin [27]
  inhibition: inactive

## COc1cc(C2Oc3cc([C@H]4Oc5cc(O)cc(O)c5C(=O)[C@@H]4O)ccc3OC2CO)ccc1O (some centres undefined) [SILIBININ]
Prothrombin [8]
  RU: 1420
Prothrombin [2]
  inhibition: Dose-dependent effect
Trypsin
  IC50: 3.7 µM
Prothrombin [19]
  IC50: 20.9 µM
Prothrombin [28]
  inhibition: Active
[21]
  IC50: 21 µM
Prothrombin [29]
  inhibition: Active
Prothrombin [30]
  inhibition: inactive
Prothrombin [12]
  inhibition: Active
Prothrombin [4]
  Ka: 5.39 ×10⁴ /M
Prothrombin [31]
  inhibition: Active
Prothrombin [32]
  inhibition: inactive
Prothrombin [5]
  inhibition: Dose-dependent effect
Prothrombin [33]
  inhibition: Active

## Oc1cc(O)c2c(c1)O[C@H](c1ccc(O)c(O)c1)[C@H](O)[C@H]2c1c(O)cc(O)c2c1O[C@H](c1ccc(O)c(O)c1)[C@H](O)C2
Prothrombin [6]
  inhibition: inactive

## O=C(O)Cc1ccc(O)cc1
Prothrombin [6]
  inhibition: inactive

## O=C(O)/C=C/c1ccc(O)cc1
Prothrombin [6]
  inhibition: inactive
